In brackets after ≈: the same amount, converted by molar mass.
Legend:
[1] = Compound was evaluated for its relative half life of hydrolysis to meropenem by partially purified porcine renal dihydropeptidase-I (DHP-I); type: functional; settings: Sus scrofa
Escherichia coli [2] = test: Antibacterial activity against Escherichia coli 078; type: functional
In short: (§1)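 MIC was determined by agar dilution on Mueller–Hinton medium.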

Escherichia coli [3] = test: Antibacterial activity against Escherichia coli 1507E; type: functional; in short: as §1
Enterobacter cloacae [4] = test: Antibacterial activity against Enterobacter cloacae 1321E; type: functional; in short: as §1
Klebsiella aerogenes = test: Antibacterial activity against Klebsiella aerogenes 1522E; type: functional; in short: as §1
Pseudomonas aeruginosa [5] = test: Antibacterial activity against Pseudomonas aeruginosa 1771M; type: functional; in short: as §1
Pseudomonas aeruginosa [6] = test: Antibacterial activity against Pseudomonas aeruginosa 9027; type: functional; in short: as §1
Salmonella typhimurium [7] = test: Antibacterial activity against Salmonella Typhimurium; type: functional, Salmonella enterica subsp. enterica serovar Typhimurium; settings: Salmonella enterica; in short: as §1
Streptococcus pyogenes = test: Antibacterial activity against Streptococcus pyogenes 308A; type: functional
Staphylococcus aureus [8] = test: Antibacterial activity against Staphylococcus aureus 285; type: functional
Staphylococcus aureus [9] = test: Antibacterial activity against Staphylococcus aureus 503; type: functional
Staphylococcus aureus [10] = test: Antibacterial activity against Staphylococcus aureus SG 511; type: functional
Pseudomonas aeruginosa [11] = test: Antibacterial activity against Pseudomonas aeruginosa 1592E
Enterobacter cloacae [12] = test: Compound was evaluated for its antibacterial activity against Enterobacter cloacae P99; type: functional
Escherichia coli [13] = test: Compound was evaluated for its antibacterial activity against Escherichia coli CCARM 1116 MDR; type: functional
Escherichia coli [14] = test: Compound was evaluated for its antibacterial activity against Escherichia coli CCARM 1117 MDR; type: functional
Escherichia coli [15] = test: Compound was evaluated for its antibacterial activity against Escherichia coli DC 0; type: functional
Escherichia coli [16] = test: Compound was evaluated for its antibacterial activity against Escherichia coli DC 2; type: functional
Escherichia coli [17] = test: Compound was evaluated for its antibacterial activity against Escherichia coli TEM; type: functional
Escherichia coli [18] = test: Compound was evaluated for its antibacterial activity against Escherichia coli 0157:H7; type: functional
Escherichia coli [19] = test: Compound was evaluated for its antibacterial activity against Escherichia coli ATCC 25922; type: functional
Escherichia coli [20] = test: Compound was evaluated for its antibacterial activity against Escherichia coli CCARM 1108 MDR; type: functional
Escherichia coli [21] = test: Compound was evaluated for its antibacterial activity against Escherichia coli CCARM 1109 MDR; type: functional
Escherichia coli [22] = test: Compound was evaluated for its antibacterial activity against Escherichia coli CCARM 1111 MDR; type: functional
Escherichia coli [23] = test: Compound was evaluated for its antibacterial activity against Escherichia coli CCARM 1112 MDR; type: functional
Escherichia coli [24] = test: Compound was evaluated for its antibacterial activity against Escherichia coli CCARM 1113 MDR; type: functional
Escherichia coli [25] = test: Compound was evaluated for its antibacterial activity against Escherichia coli CCARM 1114 MDR; type: functional
Escherichia coli [26] = test: Compound was evaluated for its antibacterial activity against Escherichia coli CCARM 1115 MDR; type: functional
Klebsiella pneumoniae [27] = test: Compound was evaluated for its antibacterial activity against Klebsiella pneumoniae 8 ESBL; type: functional
Klebsiella pneumoniae [28] = test: Compound was evaluated for its antibacterial activity against Klebsiella pneumoniae 9 ESBL; type: functional
Klebsiella oxytoca = test: Compound was evaluated for its antibacterial activity against Klebsiella oxytoca 1082E; type: functional
Klebsiella pneumoniae [29] = test: Compound was evaluated for its antibacterial activity against Klebsiella pneumoniae 1 ESBL; type: functional
Klebsiella pneumoniae [30] = test: Compound was evaluated for its antibacterial activity against Klebsiella pneumoniae 10 ESBL; type: functional
Klebsiella pneumoniae [31] = test: Compound was evaluated for its antibacterial activity against Klebsiella pneumoniae 3 ESBL; type: functional
Klebsiella pneumoniae [32] = test: Compound was evaluated for its antibacterial activity against Klebsiella pneumoniae 4 ESBL; type: functional
Klebsiella pneumoniae [33] = test: Compound was evaluated for its antibacterial activity against Klebsiella pneumoniae 5 ESBL; type: functional
Pseudomonas aeruginosa [34] = test: Compound was evaluated for its antibacterial activity against Pseudomonas aeruginosa 1 MDR; type: functional
Pseudomonas aeruginosa [35] = test: Compound was evaluated for its antibacterial activity against Pseudomonas aeruginosa 2 MDR; type: functional
Pseudomonas aeruginosa [36] = test: Compound was evaluated for its antibacterial activity against Pseudomonas aeruginosa ATCC 27853; type: functional
Shigella sonnei = test: Compound was evaluated for its antibacterial activity against Shigella sonnei ATCC 9290; type: functional
Salmonella enteritidis [37] = test: Compound was evaluated for its antibacterial activity against […] enteritidis; type: functional, Salmonella enterica subsp. enterica serovar Enteritidis; settings: Salmonella enterica
Salmonella enteritidis [38] = test: Compound was evaluated for its antibacterial activity against […] enteritidis 1; type: functional, Salmonella enterica subsp. enterica serovar Enteritidis; settings: Salmonella enterica
Salmonella enteritidis [39] = test: Compound was evaluated for its antibacterial activity against […] enteritidis 2; type: functional, Salmonella enterica subsp. enterica serovar Enteritidis; settings: Salmonella enterica
Salmonella enteritidis [40] = test: Compound was evaluated for its antibacterial activity against […] enteritidis 3; type: functional, Salmonella enterica subsp. enterica serovar Enteritidis; settings: Salmonella enterica
Salmonella typhimurium [41] = test: Compound was evaluated for its antibacterial activity against Salmonella Typhimurium; type: functional, Salmonella enterica subsp. enterica serovar Typhimurium; settings: Salmonella enterica
Salmonella typhimurium [42] = test: Compound was evaluated for its antibacterial activity against Salmonella Typhimurium 1; type: functional, Salmonella enterica subsp. enterica serovar Typhimurium; settings: Salmonella enterica
Salmonella typhimurium [43] = test: Compound was evaluated for its antibacterial activity against Salmonella Typhimurium 2; type: functional, Salmonella enterica subsp. enterica serovar Typhimurium; settings: Salmonella enterica
Shigella flexneri = test: Compound was evaluated for its antibacterial activity against Shigella flexneri ATCC 9199; type: functional
Escherichia coli [44] = test: Compound was evaluated for its antibacterial activity against Escherichia coli CCARM 1110 MDR; type: functional
Klebsiella pneumoniae [45] = test: Compound was evaluated for its antibacterial activity against Klebsiella pneumoniae 7 ESBL; type: functional
Klebsiella pneumoniae [46] = test: Compound was evaluated for its antibacterial activity against Klebsiella pneumoniae 2 ESBL; type: functional
Klebsiella pneumoniae [47] = test: Compound was evaluated for its antibacterial activity against Klebsiella pneumoniae 6 ESBL; type: functional
Pseudomonas aeruginosa [48] = test: Compound was evaluated for its antibacterial activity against Pseudomonas aeruginosa 3 MDR; type: functional

## CO/N=C1\CN(C(=O)[C@@H]2C[C@H](SC3=C(C(=O)O)N4C(=O)[C@H]([C@@H](C)O)[C@H]4[C@H]3C)CN2)CC1CN (some centres undefined)
[1]
  relative t1/2 (DHP-I hydrolysis vs meropenem): 0.25
Escherichia coli [2]
  MIC: 0.025 µg/mL (≈ 0.0519 µM)
Escherichia coli [3]
  MIC: 0.049 µg/mL (≈ 0.102 µM)
Enterobacter cloacae [4]
  MIC: 0.025 µg/mL (≈ 0.0519 µM)
Klebsiella aerogenes
  MIC: 0.098 µg/mL (≈ 0.203 µM)
Pseudomonas aeruginosa [5]
  MIC: 0.098 µg/mL (≈ 0.203 µM)
Pseudomonas aeruginosa [6]
  MIC: 0.391 µg/mL (≈ 0.812 µM)
Salmonella typhimurium [7]
  MIC: 0.098 µg/mL (≈ 0.203 µM)
Streptococcus pyogenes
  MIC: 0.004 µg/mL (≈ 0.00831 µM)
Staphylococcus aureus [8]
  MIC: 0.195 µg/mL (≈ 0.405 µM)
Staphylococcus aureus [9]
  MIC: 0.049 µg/mL (≈ 0.102 µM)
Staphylococcus aureus [10]
  MIC: 0.098 µg/mL (≈ 0.203 µM)
Pseudomonas aeruginosa [11]
  MIC: 0.195 µg/mL (≈ 0.405 µM)

## C[C@@H](O)[C@H]1C(=O)N2C(C(=O)O)=C(S[C@@H]3CN[C@H](C(=O)N4C/C(=N\O)C(CN)C4)C3)[C@H](C)[C@H]12 (some centres undefined)
[1]
  relative t1/2 (DHP-I hydrolysis vs meropenem): 0.31
Escherichia coli [2]
  MIC: 0.025 µg/mL (≈ 0.0535 µM)
Escherichia coli [3]
  MIC: 0.049 µg/mL (≈ 0.105 µM)
Enterobacter cloacae [4]
  MIC: 0.049 µg/mL (≈ 0.105 µM)
Klebsiella aerogenes
  MIC: 0.098 µg/mL (≈ 0.21 µM)
Pseudomonas aeruginosa [5]
  MIC: 0.098 µg/mL (≈ 0.21 µM)
Pseudomonas aeruginosa [6]
  MIC: 0.195 µg/mL (≈ 0.417 µM)
Salmonella typhimurium [7]
  MIC: 0.098 µg/mL (≈ 0.21 µM)
Streptococcus pyogenes
  MIC: 0.002 µg/mL (≈ 0.00428 µM)
Staphylococcus aureus [8]
  MIC: 0.195 µg/mL (≈ 0.417 µM)
Staphylococcus aureus [9]
  MIC: 0.098 µg/mL (≈ 0.21 µM)
Staphylococcus aureus [10]
  MIC: 0.098 µg/mL (≈ 0.21 µM)
Pseudomonas aeruginosa [11]
  MIC: 0.098 µg/mL (≈ 0.21 µM)

## C[C@@H](O)[C@H]1C(=O)N2C(C(=O)[O-])=C(S[C@@H]3CN[C@H](C(=O)Nc4cccc(C(=O)O)c4)C3)[C@H](C)[C@H]12.O.[Na+]
Enterobacter cloacae [12]
  MIC: 0.06 µg/mL
Escherichia coli [13]
  MIC: ≤ 0.008 µg/mL
Escherichia coli [14]
  MIC: 0.03 µg/mL
Escherichia coli [15]
  MIC: ≤ 0.008 µg/mL
Escherichia coli [16]
  MIC: 0.016 µg/mL
Escherichia coli [17]
  MIC: 0.016 µg/mL
Escherichia coli [18]
  MIC: ≤ 0.008 µg/mL
Escherichia coli [19]
  MIC: ≤ 0.008 µg/mL
Escherichia coli [20]
  MIC: 0.016 µg/mL
Escherichia coli [21]
  MIC: 0.06 µg/mL
Escherichia coli [22]
  MIC: ≤ 0.008 µg/mL
Escherichia coli [23]
  MIC: 0.016 µg/mL
Escherichia coli [24]
  MIC: 0.06 µg/mL
Escherichia coli [25]
  MIC: 0.25 µg/mL
Escherichia coli [26]
  MIC: 0.06 µg/mL
Klebsiella pneumoniae [27]
  MIC: 1 µg/mL
Klebsiella pneumoniae [28]
  MIC: 0.016 µg/mL
Klebsiella oxytoca
  MIC: 0.03 µg/mL
Klebsiella pneumoniae [29]
  MIC: 0.016 µg/mL
Klebsiella pneumoniae [30]
  MIC: 0.016 µg/mL
Klebsiella pneumoniae [31]
  MIC: 0.5 µg/mL
Klebsiella pneumoniae [32]
  MIC: 0.06 µg/mL
Klebsiella pneumoniae [33]
  MIC: ≤ 0.008 µg/mL
Pseudomonas aeruginosa [34]
  MIC: 8 µg/mL
Pseudomonas aeruginosa [35]
  MIC: 8 µg/mL
Pseudomonas aeruginosa [36]
  MIC: 4 µg/mL
Shigella sonnei
  MIC: ≤ 0.008 µg/mL
Salmonella enteritidis [37]
  MIC: ≤ 0.008 µg/mL
Salmonella enteritidis [38]
  MIC: ≤ 0.008 µg/mL
Salmonella enteritidis [39]
  MIC: ≤ 0.008 µg/mL
Salmonella enteritidis [40]
  MIC: ≤ 0.008 µg/mL
Salmonella typhimurium [41]
  MIC: 0.016 µg/mL
Salmonella typhimurium [42]
  MIC: ≤ 0.008 µg/mL
Salmonella typhimurium [43]
  MIC: ≤ 0.008 µg/mL
Shigella flexneri
  MIC: ≤ 0.008 µg/mL
Escherichia coli [44]
  MIC: 0.03 µg/mL
Klebsiella pneumoniae [45]
  MIC: 0.25 µg/mL
Klebsiella pneumoniae [46]
  MIC: 0.016 µg/mL
Klebsiella pneumoniae [47]
  MIC: 0.06 µg/mL
Pseudomonas aeruginosa [48]
  MIC: 8 µg/mL

## C[C@@H](O)[C@H]1C(=O)N2C(C(=O)O)=C(S[C@@H]3CN[C@H](C(=O)N4C/C(=N\O)C(C(=O)O)C4)C3)[C@H](C)[C@H]12 (some centres undefined)
[1]
  relative t1/2 (DHP-I hydrolysis vs meropenem): 0.54
Escherichia coli [2]
  MIC: 0.013 µg/mL (≈ 0.0269 µM)
Escherichia coli [3]
  MIC: 0.025 µg/mL (≈ 0.0518 µM)
Enterobacter cloacae [4]
  MIC: 0.025 µg/mL (≈ 0.0518 µM)
Klebsiella aerogenes
  MIC: 0.049 µg/mL (≈ 0.102 µM)
Pseudomonas aeruginosa [5]
  MIC: 0.195 µg/mL (≈ 0.404 µM)
Pseudomonas aeruginosa [6]
  MIC: 0.391 µg/mL (≈ 0.81 µM)
Salmonella typhimurium [7]
  MIC: 0.049 µg/mL (≈ 0.102 µM)
Streptococcus pyogenes
  MIC: 0.013 µg/mL (≈ 0.0269 µM)
Staphylococcus aureus [8]
  MIC: 0.195 µg/mL (≈ 0.404 µM)
Staphylococcus aureus [9]
  MIC: 0.098 µg/mL (≈ 0.203 µM)
Staphylococcus aureus [10]
  MIC: 0.098 µg/mL (≈ 0.203 µM)
Pseudomonas aeruginosa [11]
  MIC: 0.391 µg/mL (≈ 0.81 µM)
